From ChEMBL document CHEMBL4428077, “Synthesis and Biological Evaluation of N-((1-(4-(Sulfonyl)piperazin-1-yl)cycloalkyl)methyl)benzamide Inhibitors of Glycine Transporter-1” (J Med Chem, 2016)
The source made the active and inactive calls. The rule behind the calls is not given here.

Legend:
[1] = Intrinsic clearance in human liver microsomes at 3 uM incubated up to 60 mins by LC-MS analysis; type: ADME, Microsome; conditions: read-out: CLH
Summary of the method: (§1)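 Liver microsomes with a cofactor regeneration system and compound at 3 μM, incubated at 37 °C. Reactions were stopped at 0, 5, 15, 30, 45 and 60 min, in duplicate. Compound remaining was measured by LC-MS. ln(%remaining) was plotted against time, and the slope was normalized to protein to give CL_int. Testosterone at 10 μM served as control.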

[2] = Intrinsic clearance in rat liver microsomes at 3 uM incubated up to 60 mins by LC-MS analysis; type: ADME, Microsome; conditions: read-out: CLH; summary of the method: as §1
[3] = molecular target: T1, Sodium- and chloride-dependent glycine transporter 1 (Homo sapiens, UniProt P48067); assay: Inhibition of glycine transporter-1B in human JAR cells assessed as reduction in [14C]glycine uptake preincubated for 10 mins followed by [14C]glycine addition measured after 3 hrs by scintillation proximity assay; type: cell-based
T1 sequence (P48067 whole entry): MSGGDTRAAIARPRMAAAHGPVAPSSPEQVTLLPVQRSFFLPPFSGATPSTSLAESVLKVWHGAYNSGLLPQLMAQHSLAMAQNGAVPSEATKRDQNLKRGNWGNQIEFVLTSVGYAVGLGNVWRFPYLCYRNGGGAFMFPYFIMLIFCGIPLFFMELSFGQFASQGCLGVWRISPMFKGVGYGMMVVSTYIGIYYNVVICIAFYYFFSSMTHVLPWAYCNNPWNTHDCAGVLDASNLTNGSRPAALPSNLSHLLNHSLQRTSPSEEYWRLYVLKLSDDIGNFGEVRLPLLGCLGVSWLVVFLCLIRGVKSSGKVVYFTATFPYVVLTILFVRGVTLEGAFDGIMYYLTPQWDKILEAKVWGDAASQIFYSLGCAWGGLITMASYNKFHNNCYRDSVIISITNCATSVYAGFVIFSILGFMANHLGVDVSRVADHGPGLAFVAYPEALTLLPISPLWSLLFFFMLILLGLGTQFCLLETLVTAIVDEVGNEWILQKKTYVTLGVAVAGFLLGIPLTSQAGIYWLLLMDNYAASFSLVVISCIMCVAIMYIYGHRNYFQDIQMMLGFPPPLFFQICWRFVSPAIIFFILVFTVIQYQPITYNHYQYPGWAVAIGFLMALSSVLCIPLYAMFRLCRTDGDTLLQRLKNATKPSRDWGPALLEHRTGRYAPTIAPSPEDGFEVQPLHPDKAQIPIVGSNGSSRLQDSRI
Summary of the method: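 Whole-cell SPA in JAR cells, which endogenously express hGlyT-1b. Cells (50,000 per well) were attached overnight in RPMI/10% FBS at 37 °C, 5% CO₂. [¹⁴C]glycine was then added and incubated 3 h at 37 °C. The assay window was set with unlabeled glycine. A reference standard ran on each plate. IC₅₀ values are means of n ≥ 2.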

[4] = molecular target: T2, Sodium- and chloride-dependent glycine transporter 2 (Homo sapiens, UniProt Q9Y345); assay: Inhibition of human glycine transporter-2 expressed in HEK293 cells assessed as reduction in [14C]glycine uptake preincubated for 10 mins followed by [14C]glycine addition measured after 3 hrs by scintillation proximity assay; type: cell-based
T2 sequence (Q9Y345 whole entry): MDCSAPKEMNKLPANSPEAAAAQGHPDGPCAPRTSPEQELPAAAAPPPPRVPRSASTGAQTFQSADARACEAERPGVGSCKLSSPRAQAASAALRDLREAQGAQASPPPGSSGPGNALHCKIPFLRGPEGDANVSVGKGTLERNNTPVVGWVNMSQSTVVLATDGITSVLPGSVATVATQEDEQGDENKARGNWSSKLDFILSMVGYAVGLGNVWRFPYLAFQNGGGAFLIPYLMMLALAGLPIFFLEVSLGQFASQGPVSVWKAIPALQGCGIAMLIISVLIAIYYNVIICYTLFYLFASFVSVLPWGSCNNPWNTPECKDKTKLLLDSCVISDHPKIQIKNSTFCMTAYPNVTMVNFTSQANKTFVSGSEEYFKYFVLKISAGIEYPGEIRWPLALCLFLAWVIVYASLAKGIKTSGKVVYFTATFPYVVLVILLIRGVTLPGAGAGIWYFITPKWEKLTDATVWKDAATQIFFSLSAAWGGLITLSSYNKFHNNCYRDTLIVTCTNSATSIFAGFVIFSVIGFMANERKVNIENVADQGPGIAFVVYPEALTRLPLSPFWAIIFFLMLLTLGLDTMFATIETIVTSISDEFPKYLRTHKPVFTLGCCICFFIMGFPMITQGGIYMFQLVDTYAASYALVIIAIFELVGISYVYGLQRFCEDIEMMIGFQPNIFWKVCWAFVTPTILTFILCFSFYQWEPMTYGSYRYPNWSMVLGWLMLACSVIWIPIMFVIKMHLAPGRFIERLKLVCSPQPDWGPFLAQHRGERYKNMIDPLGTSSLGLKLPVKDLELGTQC
Summary of the method: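 HEK293 cells stably transfected with GlyT-2 (Geneticin-selected polyclonal population) were plated on poly-L-lysine-coated plates in DMEM/10% FBS and incubated overnight. The [¹⁴C]glycine uptake SPA was then run as for JAR cells: uptake buffer, 10 min room-temperature preincubation, 3 h incubation at 37 °C.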

[5] = Metabolic stability in rat liver microsomes assessed as parent compound remaining at 3 uM incubated for 15 mins by LC-MS analysis; type: ADME, Microsome; conditions: for remaining at 0.25 h, 3 µM: liver microsomes, read-out: Stability
Summary of the method: (§2)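 Liver microsomes incubated with compound at 3 μM for 15 min. Parent compound remaining was quantified by LC-MS.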

[6] = Metabolic stability in human liver microsomes assessed as parent compound remaining at 3 uM incubated for 15 mins by LC-MS analysis; type: ADME, Microsome; conditions: for remaining at 0.25 h, 3 µM: liver microsomes, read-out: Stability; for Stability: microsomes, 0.25 h, 3 µM; summary of the method: as §2
[7] = Metabolic stability in human liver microsomes assessed as parent compound remaining at 3 uM incubated for 60 mins by LC-MS analysis; type: ADME, Microsome; conditions: read-out: Stability
Cynomolgus monkey [8] = assay: In vivo inhibition of glycine transporter-1 in cynomolgus monkey assessed as increase in CSF glycine level at 0.3 to 10 mg/kg, po measured at 24 hrs post dose by LC-MS/MS analysis; type: functional, organism-based; conditions: Macaca fascicularis
Summary of the method: (§3)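 Cynomolgus monkeys, n = 3 per group, given oral doses of 0.4, 1.5, 4.7 or 15.7 μmol/kg. Vehicle was 5% Solutol / 20% Captisol in 25 mM PBS, pH 2. CSF (about 0.30 mL) was drawn through subcutaneous ports with a sterile Huber needle predose and at 0.5, 1, 2, 3, 4, 8, 12 and 24 h. Matched blood was taken at each time. Mean ± SD.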

Cynomolgus monkey [9] = assay: In vivo inhibition of glycine transporter-1 in cynomolgus monkey assessed as increase in CSF glycine level at 0.3 to 10 mg/kg, po measured at 2 to 4 hrs post dose by LC-MS/MS analysis; type: functional, organism-based; conditions: Macaca fascicularis; summary of the method: as §3
[10] = molecular target: T3, Sodium- and chloride-dependent glycine transporter 1 (Homo sapiens) (UniProt P48067); assay: Competitive inhibition of glycine transporter-1 (unknown origin) expressed in HEK293 cells at 12 to 108 nM in presence of [3H]glycine by scintillation proximity assay; type: cell-based
T3 sequence (whole entry): T1 sequence (P48067 whole entry)
Summary of the method: (§4)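 Whole-cell SPA glycine transport with transfected HEK-293 cells expressing GlyT-1. Increasing [³H]-glycine concentrations were run at several fixed inhibitor concentrations to derive B_max and K_d for glycine and judge the binding mode.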

[11] = molecular target: T3, Sodium- and chloride-dependent glycine transporter 1 (Homo sapiens); assay: Competitive inhibition of glycine transporter-1 (unknown origin) expressed in HEK293 cells at 0.62 to 17 nM in presence of [3H]glycine by scintillation proximity assay; type: cell-based; summary of the method: as §4

Row | Structure (SMILES) | IC50 [3] [nM] | IC50 [4] [nM] | remaining at 0.25 h, 3 µM [5] [%] | remaining at 0.25 h, 3 µM [6] [%] | other results
1 | CCCS(=O)(=O)N1CCN(C2(CNC(=O)c3ccc(C(F)(F)F)cc3C(F)(F)F)CCC(F)(F)CC2)CC1 | 8.4 | > 75000 | – | – | microsomal CLint at 3 µM [1]: 19 µL/min/mg; microsomal CLint at 3 µM [2]: 4.9 µL/min/mg
2 | CCCS(=O)(=O)N1CCN(C2(CNC(=O)c3ccc(C(F)(F)F)cc3Cl)CCC(F)(F)CC2)CC1 | 12.6 | – | – | – | microsomal CLint at 3 µM [1]: 16 µL/min/mg; microsomal CLint at 3 µM [2]: 11 µL/min/mg
3 | Nc1cccc(Cl)c1C(=O)NCC1(N2CCN(S(=O)(=O)Cc3ccccc3)CC2)CCCCC1 | 9360 | > 75000 | – | – | –
4 | Cn1cc(S(=O)(=O)N2CCN(C3(CNC(=O)c4ccc(C(F)(F)F)cc4C(F)(F)F)CCC(F)(F)CC3)CC2)nn1 | 0.733 | – | 95 | 64 | –
5 | Cn1cc(S(=O)(=O)N2CCN(C3(CNC(=O)c4c(F)cccc4F)CCC(F)(F)CC3)CC2)nn1 | 5.1 | – | 95 | 64 | –
6 | CC(NC(=O)c1ccc(C(F)(F)F)cc1Cl)C1(N2CCN(S(=O)(=O)c3cn(C)nn3)CC2)CCC(F)(F)CC1.Cl (single isomer, unassigned; (-)) | – | – | – | – | Stability [6]: 51%
7 | CCCS(=O)(=O)N1CCN(C2(CNC(=O)c3c(Cl)cccc3OC(F)(F)F)CCC(F)(F)CC2)CC1 | 29 | > 75000 | – | – | –
8 | CCCS(=O)(=O)N1CCN(C2(CNC(=O)c3c(C)cc(F)cc3OC)CCC(F)(F)CC2)CC1 | 28.5 | > 75000 | – | – | –
9 | Cn1cnc(S(=O)(=O)N2CCN(C3(CNC(=O)c4c(Cl)cccc4OC(F)(F)F)CCC(F)(F)CC3)CC2)c1 | 1.49 | > 75000 | 91 | 9.2 | –
10 | Cn1cnc(S(=O)(=O)N2CCN(C3(CNC(=O)c4c(F)cccc4F)CCC(F)(F)CC3)CC2)c1 | 18.3 | > 75000 | 92 | 72 | –
11 | CC(NC(=O)c1ccc(C(F)(F)F)cc1Cl)C1(N2CCN(S(=O)(=O)c3cn(C)nn3)CC2)CCC(F)(F)CC1.Cl (racemic) | 1.03 | – | – | – | Stability ([5]; microsomes, 0.25 h, 3 µM): 66%; Stability [6]: 54%
12 | Cn1cc(S(=O)(=O)N2CCN(C3(CNC(=O)c4ccc(Cl)cc4Cl)CCCCC3)CC2)nn1 | 1.54 | > 75000 | – | 0 | –
13 | Cn1cc(S(=O)(=O)N2CCN(C3(CNC(=O)c4c(Cl)cccc4Cl)CCC(F)(F)CC3)CC2)nn1 | 1.27 | > 75000 | 91 | 33 | –
14 | Cn1cnc(S(=O)(=O)N2CCN(C3(CNC(=O)c4ccc(Cl)cc4Cl)CCCCC3)CC2)c1 | 2.14 | – | – | – | remaining at 1 h, 3 µM [7]: 5%
15 | Cn1cnc(S(=O)(=O)N2CCN(C3(CNC(=O)c4ccc(Cl)cc4Cl)CCC(F)(F)CC3)CC2)c1 | 5.29 | > 75000 | 88 | 30 | –
16 | CC(NC(=O)c1ccc(C(F)(F)F)cc1Cl)C1(N2CCN(S(=O)(=O)c3cn(C)nn3)CC2)CCC(F)(F)CC1 (single isomer, unassigned; (+)) | – | – | – | – | inhibition (Cynomolgus monkey [8]): inactive; inhibition (Cynomolgus monkey [9]): Active; inhibition [10]: Active
17 | CN(CC[C@@H](Oc1ccc(-c2ccccc2)cc1)c1ccc(F)cc1)CC(=O)O | – | – | – | – | inhibition [11]: inactive
18 | Cn1cc(S(=O)(=O)N2CCN(C3(CNC(=O)c4c(Cl)cccc4OC(F)(F)F)CCC(F)(F)CC3)CC2)nn1 | 0.726 | > 75000 | 87 | 24 | –

More lines, main results first:

Row | IC50 [3] [nM] | IC50 [4] [nM] | remaining at 0.25 h, 3 µM [5] [%] | remaining at 0.25 h, 3 µM [6] [%] | Structure (SMILES) | other results
19 | 146 | > 75000 | – | – | Cn1cc(S(=O)(=O)N2CCN(C3(CNC(=O)c4ccc(Cl)cc4Cl)CCCCC3)CC2)cn1 | –
20 | 5.56 | > 75000 | 94 | 22 | Cn1cnc(S(=O)(=O)N2CCN(C3(CNC(=O)c4c(Cl)cccc4Cl)CCC(F)(F)CC3)CC2)c1 | –
21 | 1.24 | – | 80 | 46 | Cn1cc(S(=O)(=O)N2CCN(C3(CNC(=O)c4ccc(Cl)cc4Cl)CCC(F)(F)CC3)CC2)nn1 | –
22 | 1.14 | – | 100 | 69 | Cn1cc(S(=O)(=O)N2CCN(C3(CNC(=O)c4ccc(F)cc4Cl)CCC(F)(F)CC3)CC2)nn1 | –
23 | 2.35 | > 75000 | 90 | 60 | Cn1cnc(S(=O)(=O)N2CCN(C3(CNC(=O)c4ccc(C(F)(F)F)cc4Cl)CCC(F)(F)CC3)CC2)c1 | –
24 | 42.4 | > 75000 | – | – | CCCS(=O)(=O)N1CCN(C2(CNC(=O)c3c(Cl)cccc3Cl)CCC(F)(F)CC2)CC1 | microsomal CLint at 3 µM [1]: 3.8 µL/min/mg; microsomal CLint at 3 µM [2]: 4.3 µL/min/mg
25 | 5.09 | – | 100 | 85 | Cn1cnc(S(=O)(=O)N2CCN(C3(CNC(=O)c4ccc(F)cc4Cl)CCC(F)(F)CC3)CC2)c1 | –
26 | – | > 75000 | – | – | CC(C)CS(=O)(=O)N1CCN(C2(CNC(=O)c3c(N)cccc3Cl)CCCCC2)CC1 | –
27 | 38.4 | > 75000 | – | – | CCCS(=O)(=O)N1CCN(C2(CNC(=O)c3ccc(F)cc3Cl)CCC(F)(F)CC2)CC1 | –
